Data from ChEMBL document CHEMBL1165958, “Compounds from Acorus tatarinowii: determination of absolute configuration by quantum computations and cAMP regulation activity” (J Nat Prod, 2010).
Activity calls are given as the source filed them. The rule behind the calls is not given here.

Species: Mus musculus
Test: Induction of cAMP level in mouse NIE115 cells at 50 uM after 30 mins by Alphascreen cAMP assay
Format: functional, cell-based
Method in brief: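 N1E-115 neuroblastoma cells exposed to each test compound at 50 µM. Intracellular cAMP measured by AlphaScreen and read out as counts per second (cps). Values reported as means with standard error of the mean. Significance marked at p < 0.05, 0.01 and 0.001.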

Compound | Activity
COc1cc(OC)c(C(c2cc(OC)c(OC)cc2OC)[C@@H](C)O)cc1OC | Active
CCC(=O)c1cc(OC)c(OC)cc1OC | Active
COc1cc(OC)c(OC)cc1C=O | Active
C[C@H]1CC[C@H]2C(C)(C)C(=O)[C@@]3(C)C[C@@H](O)[C@@]12C3 | inactive
C=C1CC[C@@H]2[C@@](O)(C1)[C@H](C(C)C)CC[C@@]2(C)O | inactive
CC1=CC[C@]2(CC1=O)[C@@H](C)CC(=O)[C@H]2C(C)C | inactive
COc1cc(OC)c(C(=O)C(C)=O)cc1OC | Active
C/C=C\c1cc(OC)c(OC)cc1OC | inactive
CC(=O)O[C@@H]1C[C@H](C)[C@@]2(CC=C(C)C(=O)C2)[C@@H]1C(C)C | inactive
C/C=C\c1ccc(OC)c(OC)c1 | inactive
COc1cc(OC)c(OC)cc1CC(C)=O | Active
COc1ccc(CC(C)=O)cc1OC | inactive
CC1=CC[C@@]2(CC1=O)[C@@H](C(C)C)C(=O)C[C@@H]2C | inactive
CC1=CC[C@@]2(CC1=O)[C@H](C(C)C)[C@H](O)C[C@@H]2C | inactive
COc1cc(OC)c(OC)cc1/C=C\C=O | Active
C/C=C/c1cc(OC)c(OC)cc1OC | inactive
